Results pooled from the literature.
Compare with care: the assays were run in different laboratories.
Target: Mitogen-activated protein kinase kinase kinase 14 (MAP3K14, Homo sapiens, UniProt Q99558)

Nc1ncnc2occ(-c3ccc(NC(=O)Nc4cc(C(F)(F)F)ccc4F)cc3)c12
remaining signal (cell-free assay; inhibitor; 20 µM): 93%

C[C@@H](c1cccc(C#N)c1)n1cc(Cl)cc(C(N)=O)c1=N
remaining binding (cell-free assay; competition with immobilised ligand; 1 µM): 93%

CC(C)(C)c1nc(-c2cccc(NS(=O)(=O)c3c(F)cccc3F)c2F)c(-c2ccnc(N)n2)s1
remaining activity (enzyme activity; inhibitor; radiometric; 1 µM): 100%

CC(C)(O)[C@H]1CC[C@H](Nc2ccc3ncc(-c4cccc(C(F)(F)F)c4)n3n2)CC1
remaining activity (enzyme activity; inhibitor; 1 µM): 114%

C[C@@H]1CCN(c2nccc(-c3cnn4ncccc34)n2)C1
remaining binding (binding; competition with immobilised ligand; 1 µM): 72%

CC(C)(C)c1nc2c(s1)c1nc(N)ncc1c1ccc(NS(=O)(=O)c3c(F)cccc3F)c(F)c12
remaining activity (enzyme activity; inhibitor; radiometric; 1 µM): 104%

CCCOc1ccc([C@H]2[C@H](C(=O)O)[C@@H](c3ccc4c(c3)OCO4)CN2CC(=O)Nc2c(CC)cccc2CC)cc1
remaining binding (cell-free assay; competition with immobilised ligand; 1 µM): 85%

N#CCCc1ccc2c(c1)-c1[nH]c3ccc([N+](=O)[O-])cc3c1CC(=O)N2
remaining signal (cell-free assay; 0.5 µM): 161%
